Laboratory results reported in ChEMBL document CHEMBL1152221, “Synthesis and activity of substituted carbamates as potentiators of the alpha4beta2 nicotinic acetylcholine receptor” (Bioorg Med Chem Lett, 2008).
The source made the active and inactive calls. The rule behind the calls is not given here.

How the values were obtained:
[1] = biological target: T1, Neuronal acetylcholine receptor; alpha4/beta2 (Homo sapiens) (UniProt P17787+P43681); test: Activity at human alpha4beta2 nAChR assessed as potentiation of nicotine-induced response by fluorescent Ca2+ flux assay
[2] = biological target: T1, Neuronal acetylcholine receptor; alpha4/beta2 (Homo sapiens); test: Activity at human alpha4beta2 nAChR assessed as potentiation of nicotine-induced response by fluorescent Ca2+ flux assay relative to nicotine
[3] = Metabolic stability in rat liver microsomes; format: ADME, Microsome; settings: read-out: Stability
[4] = biological target: Neuronal acetylcholine receptor; alpha3/beta2 (Homo sapiens) (UniProt P17787+P32297); test: Activity at human alpha3beta2 nAChR expressed in Xenopus oocytes assessed as potentiation of acetylcholine-induced response by patch-clamp electrophysiology; format: cell-based; settings: Oocyte
[5] = Metabolic stability in human liver microsomes; format: ADME, Microsome; settings: read-out: Stability
[6] = test system: LLC-PK1; test: Efflux ratio of permeability from […] in human MDR1 transfected pig LLC-PK1 cells at 5 uM after 2 hrs; format: ADME, cell-based, Sus scrofa; settings: llc-pk1, 2 h
Method in brief: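 MDR1-LLC-PK1 cells were seeded at 200,000 cells/well on membrane filters. Transport was run manually on day 5 after plating, in both A-to-B and B-to-A directions, in the presence of 0.1% bovine serum albumin.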

[7] = Clearance in Sprague-Dawley rat; format: ADME, organism-based; settings: in vivo
[8] = biological target: Neuronal acetylcholine receptor; alpha3/beta4 (Homo sapiens) (UniProt P30926+P32297); test: Activity at human alpha3beta4 nAChR expressed in Xenopus oocytes assessed as potentiation of acetylcholine-induced response by patch-clamp electrophysiology; format: cell-based; settings: Oocyte
[9] = Ratio of drug level in brain to plasma in Sprague-Dawley rat; format: ADME, organism-based; settings: brain and plasma
[10] = biological target: Neuronal acetylcholine receptor; alpha4/beta2 (Rattus norvegicus) (UniProt P09483+P12390); test: Displacement of [3H]cystisine from alpha4beta2 nAChR in rat cerebral cortical membrane at >=30 uM; format: cell membranes

Row | SMILES | EC12 [1] [µM] | Efficacy [2] [%] | also measured
1 | CC(C)[C@H](Cn1cccn1)OC(=O)Nc1ccc(F)cc1F | > 50 | 6 | 
2 | CC(C)[C@H](Cn1nc(C(F)(F)F)cc1-c1ccccc1)OC(=O)Nc1ccc(F)cc1F | 2.4 | 10 | 
3 | COc1ccc(NC(=O)O[C@@H](Cn2nc(C(C)C)cc2C(C)C)C(C)C)cc1 | 0.14 | 77 | 
4 | CC(C)[C@H](Cn1nccc1C(F)(F)F)OC(=O)Nc1ccc(F)cc1F | 2.1 | 30 | 
5 | CC(C)c1cc(C(C)C)n(C[C@H](OC(=O)NC2CCCCC2)C(C)C)n1 | 2.7 | 13 | 
6 | CCc1cc(C(F)(F)F)nn1C[C@H](OC(=O)Nc1ccc(F)cc1F)C(C)C | 0.21 | 50 | 
7 | CC[C@H](Cn1nc(C(F)(F)F)cc1C1CCCO1)OC(=O)Nc1ccc(F)cc1F (some centres not stated) | > 100 | 3 | 
8 | CC[C@H](Cn1nc(C(F)(F)F)cc1C1CC1)OC(=O)Nc1ccc(F)cc1F | 0.7 | 54 | 
9 | CC[C@H](Cn1nc(C(F)(F)F)cc1C1=CCCC1)OC(=O)Nc1ccc(F)cc1F | 0.46 | 20 | 
10 | CC(C)c1cc(C(C)C)n(C[C@H](OC(=O)Nc2ccc(C(F)(F)F)cc2)C(C)C)n1 | 0.4 | 106 | 
11 | CC[C@H](Cn1ccc(C(F)(F)F)n1)OC(=O)Nc1ccc(F)cc1F | 0.89 | 15 | 
12 | CCCOc1ccc(NC(=O)O[C@@H](Cn2nc(C(C)C)cc2C(C)C)C(C)C)cc1 | 0.33 | 107 | 
13 | CC[C@H](Cn1nc(C(F)(F)F)cc1C1CCCCC1)OC(=O)Nc1ccc(F)cc1F | 0.38 | 88 | 
14 | CC[C@H](Cn1nc(C)cc1C)OC(=O)Nc1ccc(F)cc1F | 1.18 | 15 | 
15 | CC(C)c1cc(C(C)C)n(C[C@H](OC(=O)Nc2ccc(Oc3ccccc3)cc2)C(C)C)n1 | 0.34 | 89 | 
16 | CC(C)c1cc(C(C)C)n([C@@H]2CCC[C@H]2OC(=O)Nc2ccc(F)cc2F)n1 | 0.25 | 73 | 
17 | CC(C)[C@H](Cn1nc(C(F)(F)F)cc1C(F)(F)F)OC(=O)Nc1ccc(F)cc1F | 3.9 | 16 | 
18 | CC[C@H](Cn1nc(C(F)(F)F)cc1C1CCCC1)OC(=O)Nc1ccc(F)cc1F | 0.57 | 95 | clearance [7]: 70.5 mL/min/kg
19 | CCOc1ccc(NC(=O)O[C@@H](Cn2nc(C(C)C)cc2C(C)C)C(C)C)cc1 | 0.11 | 100 | Activity [10]: inactive; clearance [7]: 30 mL/min/kg
20 | CC[C@H](Cn1nc(C(F)(F)F)cc1C1CCNCC1)OC(=O)Nc1ccc(F)cc1F | > 100 | -3 | 

More lines, main results first:

Row | EC12 [1] [µM] | Efficacy [2] [%] | SMILES | also measured
21 | 0.38 | 83 | CC[C@H](Cn1nc(C(C)C)cc1C(C)C)OC(=O)Nc1ccc(F)cc1F | 
22 | 0.7 | 12 | CC(C)c1cc(C(C)C)n(CC(OC(=O)Nc2ccsc2)C(C)C)n1 (racemic) | 
23 | 0.33 | 91 | CC(C)c1cc(C(C)C)n(C[C@H](OC(=O)Nc2ccc(Cl)cc2)C(C)C)n1 | 
24 | > 100 | 10 | CC(C)c1cc(C(C)C)n([C@@H](C)[C@@H](C)OC(=O)Nc2ccc(F)cc2F)n1 (racemic) | 
25 | 0.38 | 18 | CC(C)c1cc(C(C)C)n(CC(OC(=O)Nc2ccccc2)C(C)C)n1 (racemic) | 
26 | > 100 | 9 | Cc1ccccc1NC(=O)O[C@@H](Cn1nc(C(C)C)cc1C(C)C)C(C)C | 
27 | 1.3 | 12 | CC(C)c1cc(C(C)C)n([C@H](C)[C@@H](C)OC(=O)Nc2ccc(F)cc2F)n1 (racemic) | 
28 | > 100 | 7 | CC(C)c1cc(C(C)C)n(C[C@H](OC(=O)Nc2ccncc2)C(C)C)n1 | 
29 | 0.25 | 76 | CC(C)c1cc(C(C)C)n(C[C@H](OC(=O)Nc2ccc(F)cc2F)C(C)C)n1 | microsomal CLint [3]: > 399 µL/min/mg; EC12 [4]: > 100 µM; microsomal CLint [5]: 644 µL/min/mg; Ratio [6]: 1.1; clearance [7]: 81.7 mL/min/kg; EC12 [8]: > 100 µM; Kp [9]: 1
30 | 0.9 | 25 | Cc1cccc(NC(=O)O[C@@H](Cn2nc(C(C)C)cc2C(C)C)C(C)C)c1 | 
31 | > 10 | 19 | CC(C)c1cc(C(C)C)n(C[C@@H](NC(=O)Nc2ccc(F)cc2F)C(C)C)n1 | 
32 | > 50 | 9 | CC(C)c1cc(C(C)C)n(C[C@@H](OC(=O)Nc2ccc(F)cc2F)C(C)C)n1 | 
33 | 0.31 | 25 | CC(C)c1cc(C(C)C)n(C[C@H](NC(=O)Nc2ccc(F)cc2F)C(C)C)n1 | EC12 [4]: > 100 µM; Ratio [6]: 1.1; clearance [7]: 50 mL/min/kg; EC12 [8]: > 100 µM; Kp [9]: 1
34 | 3.7 | 11 | CC(C)c1cc(C(C)C)n(CC(OC(=O)Nc2ccc(F)cc2F)C(C)(C)C)n1 (racemic) | 
35 | 0.7 | 15 | CC(C)c1cc(C(C)C)n(C[C@@H](C)OC(=O)Nc2ccc(F)cc2F)n1 | 
36 | 0.13 | 59 | Cc1ccc(NC(=O)O[C@@H](Cn2nc(C(C)C)cc2C(C)C)C(C)C)cc1 | 
